From the M2OR odorant receptor database come the findings set out here.

Common to all, as to conditions: stereoisomer not certain
For assay [1], the system named is T1, O10A6.
T1 sequence (whole entry): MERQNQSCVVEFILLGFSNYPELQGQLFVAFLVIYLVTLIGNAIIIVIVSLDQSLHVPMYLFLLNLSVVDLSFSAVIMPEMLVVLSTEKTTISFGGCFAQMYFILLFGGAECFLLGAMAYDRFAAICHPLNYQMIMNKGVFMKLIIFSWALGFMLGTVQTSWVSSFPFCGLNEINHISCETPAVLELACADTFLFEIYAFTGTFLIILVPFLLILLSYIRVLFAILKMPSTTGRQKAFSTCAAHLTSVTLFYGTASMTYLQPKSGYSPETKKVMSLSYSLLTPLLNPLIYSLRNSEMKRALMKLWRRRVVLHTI
Put shortly: (§1)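 Whether a receptor–molecule pair is responsive (active) rests on the original authors' judgment that its measured signal was statistically different from baseline. Pairs without that judgment are non-responsive (inactive). Sources used varied assay methods, commonly transient luciferase assays in mammalian cell lines.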

Assay [2] concerns T2, A0A140T8K4.
T2 sequence (whole entry): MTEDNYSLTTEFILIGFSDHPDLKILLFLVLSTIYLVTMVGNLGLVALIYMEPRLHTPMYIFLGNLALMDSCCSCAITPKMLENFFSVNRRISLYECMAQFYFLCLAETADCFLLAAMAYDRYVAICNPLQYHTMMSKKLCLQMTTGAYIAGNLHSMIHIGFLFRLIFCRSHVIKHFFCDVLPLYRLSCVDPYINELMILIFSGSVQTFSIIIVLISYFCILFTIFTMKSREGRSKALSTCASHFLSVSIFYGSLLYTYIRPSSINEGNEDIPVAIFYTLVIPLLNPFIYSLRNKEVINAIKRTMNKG
In a few lines: as §1

In assay [3] the test system is T3, A0A1L1SVG7.
T3 sequence (whole entry): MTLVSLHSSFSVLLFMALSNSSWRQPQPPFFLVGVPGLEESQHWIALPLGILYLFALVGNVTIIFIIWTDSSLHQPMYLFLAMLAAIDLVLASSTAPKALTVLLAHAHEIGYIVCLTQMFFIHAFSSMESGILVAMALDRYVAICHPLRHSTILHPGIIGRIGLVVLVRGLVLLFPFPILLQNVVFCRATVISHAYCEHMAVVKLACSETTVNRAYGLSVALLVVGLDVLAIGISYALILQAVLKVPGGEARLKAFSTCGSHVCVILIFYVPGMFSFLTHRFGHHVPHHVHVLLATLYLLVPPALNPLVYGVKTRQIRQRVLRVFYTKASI
In a few lines:
as §1

For assay [4], the system named is T4, A0A2J8MY22.
T4 sequence (whole entry): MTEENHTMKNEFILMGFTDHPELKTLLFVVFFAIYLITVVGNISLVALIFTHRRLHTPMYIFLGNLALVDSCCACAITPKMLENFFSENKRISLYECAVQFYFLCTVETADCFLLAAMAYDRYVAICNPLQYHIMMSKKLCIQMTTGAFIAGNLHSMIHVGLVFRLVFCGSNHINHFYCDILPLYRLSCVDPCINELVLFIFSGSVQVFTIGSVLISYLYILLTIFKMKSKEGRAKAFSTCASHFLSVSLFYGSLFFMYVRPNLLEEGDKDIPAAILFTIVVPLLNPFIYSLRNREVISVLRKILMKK
In a few lines:
as §1

Assay [5] relates to T5, A0A2R8ZIW4.
T5 sequence (whole entry): T4 sequence (whole entry) with V39I, I280V
Put shortly:
as §1

For assay [6], the system named is T6, A0A3Q7SVK8.
T6 sequence (whole entry): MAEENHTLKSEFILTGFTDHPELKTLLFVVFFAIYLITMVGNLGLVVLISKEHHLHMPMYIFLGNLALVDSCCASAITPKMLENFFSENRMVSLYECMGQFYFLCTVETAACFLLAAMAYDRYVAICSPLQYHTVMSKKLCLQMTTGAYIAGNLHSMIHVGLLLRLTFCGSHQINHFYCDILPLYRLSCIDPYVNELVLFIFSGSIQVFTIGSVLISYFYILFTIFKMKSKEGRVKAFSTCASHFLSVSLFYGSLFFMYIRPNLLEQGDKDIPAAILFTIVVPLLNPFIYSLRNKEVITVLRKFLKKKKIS
In a few lines:
as §1

Assay [7] has as its system T7, A0A6P3DZI2.
T7 sequence (whole entry): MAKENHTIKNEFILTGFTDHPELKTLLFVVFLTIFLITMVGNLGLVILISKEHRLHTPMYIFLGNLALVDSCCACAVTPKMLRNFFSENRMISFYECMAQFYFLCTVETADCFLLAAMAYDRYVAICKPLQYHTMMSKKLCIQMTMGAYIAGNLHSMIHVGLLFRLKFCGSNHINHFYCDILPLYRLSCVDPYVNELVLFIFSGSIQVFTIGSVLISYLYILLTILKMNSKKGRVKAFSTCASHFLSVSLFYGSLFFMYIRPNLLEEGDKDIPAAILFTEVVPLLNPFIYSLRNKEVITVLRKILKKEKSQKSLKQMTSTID
Put shortly: as §1

In assay [8] the test system is T8, A0A6P6H1F7.
T8 sequence (whole entry): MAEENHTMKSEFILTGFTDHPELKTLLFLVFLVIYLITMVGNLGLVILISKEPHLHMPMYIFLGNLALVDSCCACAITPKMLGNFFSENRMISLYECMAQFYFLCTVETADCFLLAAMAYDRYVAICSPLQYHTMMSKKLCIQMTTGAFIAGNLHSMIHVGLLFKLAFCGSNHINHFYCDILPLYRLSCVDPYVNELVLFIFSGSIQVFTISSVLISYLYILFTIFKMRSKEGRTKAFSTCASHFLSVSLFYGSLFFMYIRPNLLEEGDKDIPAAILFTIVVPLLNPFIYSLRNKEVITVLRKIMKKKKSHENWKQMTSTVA
Put shortly: as §1

Assay [9] relates to T9, O10A2 H43R H207R K258T.
T9 sequence (whole entry): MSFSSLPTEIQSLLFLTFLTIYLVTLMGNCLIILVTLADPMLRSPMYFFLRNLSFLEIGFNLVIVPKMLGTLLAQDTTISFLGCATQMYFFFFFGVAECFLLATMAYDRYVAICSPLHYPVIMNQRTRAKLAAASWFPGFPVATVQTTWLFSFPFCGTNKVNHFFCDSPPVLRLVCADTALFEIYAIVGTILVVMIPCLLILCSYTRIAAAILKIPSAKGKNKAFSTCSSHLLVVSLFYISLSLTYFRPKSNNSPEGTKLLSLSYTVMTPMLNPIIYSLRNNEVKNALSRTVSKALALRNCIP
In a few lines:
as §1

For assay [10], the system named is T10, O10A3 C8G.
T10 sequence (whole entry): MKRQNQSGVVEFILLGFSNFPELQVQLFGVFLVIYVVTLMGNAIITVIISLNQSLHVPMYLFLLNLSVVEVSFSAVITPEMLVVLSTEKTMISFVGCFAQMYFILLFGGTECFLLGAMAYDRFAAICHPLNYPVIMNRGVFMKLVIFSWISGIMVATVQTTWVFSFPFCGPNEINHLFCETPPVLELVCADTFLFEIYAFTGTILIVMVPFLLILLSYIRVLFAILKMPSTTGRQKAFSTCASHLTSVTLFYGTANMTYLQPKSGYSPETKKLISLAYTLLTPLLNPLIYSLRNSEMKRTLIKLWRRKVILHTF
Put shortly: as §1

In assay [11] the test system is T11, O10AD G65C.
T11 sequence (whole entry): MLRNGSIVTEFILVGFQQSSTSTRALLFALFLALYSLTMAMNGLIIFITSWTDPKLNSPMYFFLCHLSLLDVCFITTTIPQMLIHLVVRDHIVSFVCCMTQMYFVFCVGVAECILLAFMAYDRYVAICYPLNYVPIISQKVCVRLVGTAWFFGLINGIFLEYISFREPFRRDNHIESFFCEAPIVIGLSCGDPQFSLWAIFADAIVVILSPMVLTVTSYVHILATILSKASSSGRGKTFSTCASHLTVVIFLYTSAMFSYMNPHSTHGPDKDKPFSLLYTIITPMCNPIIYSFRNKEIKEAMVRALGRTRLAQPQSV
Put shortly: as §1

The test system of assay [12] is T12, O10D3 V134A R197K.
T12 sequence (whole entry): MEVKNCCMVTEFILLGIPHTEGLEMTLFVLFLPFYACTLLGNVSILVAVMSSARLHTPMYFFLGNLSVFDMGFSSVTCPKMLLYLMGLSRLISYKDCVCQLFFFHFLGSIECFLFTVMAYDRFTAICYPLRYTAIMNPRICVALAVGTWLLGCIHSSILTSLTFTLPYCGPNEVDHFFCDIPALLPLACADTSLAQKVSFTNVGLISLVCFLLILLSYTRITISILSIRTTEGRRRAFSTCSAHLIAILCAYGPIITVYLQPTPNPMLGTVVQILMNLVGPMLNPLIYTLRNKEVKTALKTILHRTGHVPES
Put shortly:
as §1

The subject of assay [13] is T13, O10G4 L24P V195E.
T13 sequence (whole entry): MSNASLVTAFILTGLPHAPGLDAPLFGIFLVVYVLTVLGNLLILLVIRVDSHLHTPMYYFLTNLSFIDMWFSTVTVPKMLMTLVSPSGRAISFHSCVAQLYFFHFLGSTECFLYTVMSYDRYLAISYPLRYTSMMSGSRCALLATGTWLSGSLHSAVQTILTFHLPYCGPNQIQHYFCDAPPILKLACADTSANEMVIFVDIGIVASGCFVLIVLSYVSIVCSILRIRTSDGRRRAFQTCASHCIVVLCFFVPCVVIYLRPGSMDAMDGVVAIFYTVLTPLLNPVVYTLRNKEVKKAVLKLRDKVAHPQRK
Put shortly:
as §1

The subject of assay [14] is T14, O10G7 A18V P19Q G20A.
T14 sequence (whole entry): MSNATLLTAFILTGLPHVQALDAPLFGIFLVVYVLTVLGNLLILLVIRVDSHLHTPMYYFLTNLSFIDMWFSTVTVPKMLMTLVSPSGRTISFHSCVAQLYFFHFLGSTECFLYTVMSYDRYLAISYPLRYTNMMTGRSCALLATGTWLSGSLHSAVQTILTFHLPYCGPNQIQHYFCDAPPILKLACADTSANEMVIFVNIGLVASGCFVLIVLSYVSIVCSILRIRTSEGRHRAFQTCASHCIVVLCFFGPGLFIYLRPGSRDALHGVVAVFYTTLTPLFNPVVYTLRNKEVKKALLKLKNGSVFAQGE
In a few lines: as §1

In assay [15] the test system is T15, O10G7 I28V.
T15 sequence (whole entry): T14 sequence (whole entry) with V18A, Q19P, A20G, I28V
In a few lines: as §1

Assay [16] deals with T16, A0A140T8K0.
T16 sequence (whole entry): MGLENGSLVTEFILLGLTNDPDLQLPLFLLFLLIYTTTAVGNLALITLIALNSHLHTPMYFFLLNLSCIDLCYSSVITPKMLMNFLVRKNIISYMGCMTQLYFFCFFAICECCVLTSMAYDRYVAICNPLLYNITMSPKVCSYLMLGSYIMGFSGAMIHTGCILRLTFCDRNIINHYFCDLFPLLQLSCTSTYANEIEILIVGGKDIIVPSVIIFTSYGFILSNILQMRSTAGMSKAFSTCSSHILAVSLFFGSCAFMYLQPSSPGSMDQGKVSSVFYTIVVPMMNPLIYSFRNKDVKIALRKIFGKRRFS
In a few lines: as §1

Positions count from the first letter of the chain named.
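Also: active if original authors judged signal statistically different from baseline.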

Take `CCCCC=CCCCCC=O`: the “odorant receptor agonist call” value in assay [1] is “active”.
For `CCCCCO`, the “odorant receptor agonist call” value in assay [2] and in [3] was “inactive” throughout.
For `CC1=NC(C)C(C)S1` (stereo not given), the “odorant receptor agonist call” value in assay [2], in assay [4], in [5], in assay [6], in assay [7] and in assay [8] was “active” in each case. Besides, the “odorant receptor agonist call” value in assay [9], in assay [10], in assay [1], in assay [11], in assay [12] and in assay [13] was “inactive” throughout. Also, the “odorant receptor agonist call” value in assay [14] and in assay [15] was “inactive” in each case.
As to `Cc1cnccn1`, the “odorant receptor agonist call” value in assay [2] and in assay [7] was “inactive” each time. For the same compound, the “odorant receptor agonist call” value in [4], in [5], in assay [6] and in [8] was “active” each time.
On to `CCc1ncc(C)nc1CC`, for which the “odorant receptor agonist call” value in [16] and in assay [2] was “inactive” throughout. Besides, the “odorant receptor agonist call” value in assay [4], in [5], in assay [6], in [7] and in assay [8] was “active” throughout.
As for `CCCCC=CCCC=O`, the “odorant receptor agonist call” value in assay [1] is “active”.
As to `Cc1cnc(C)c(C)n1`, the “odorant receptor agonist call” value in assay [2], in [9], in assay [10], in assay [1], in [11] and in [12] was “inactive” throughout. In addition, the “odorant receptor agonist call” value in assay [13], in assay [14] and in [15] was “inactive” throughout. Besides, the “odorant receptor agonist call” value in assay [4], in assay [5], in assay [6], in assay [7] and in assay [8] was “active” in each case.
In the case of `CCc1nccnc1CC`, the “odorant receptor agonist call” value in [16], in [2] and in assay [7] was “inactive” in each case. For the same compound, the “odorant receptor agonist call” value in [4], in [5], in assay [6] and in assay [8] was “active” throughout.
On to `CCC(=O)C(=O)CC`, for which the “odorant receptor agonist call” value in assay [16], in [2] and in assay [3] was “inactive” each time.
As to `CC1=C(O)C(=O)C(C)O1` (stereo not given), the “odorant receptor agonist call” value in assay [9], in assay [10], in [1], in [11], in assay [12] and in assay [13] was “inactive” in each case. Besides, the “odorant receptor agonist call” value in assay [14] and in assay [15] was “inactive” each time.
Regarding `CCCC(S)CCOC(C)=O` (stereo not given), the “odorant receptor agonist call” value in assay [9], in [10], in assay [1], in [11], in assay [12] and in [13] was “inactive” throughout. The “odorant receptor agonist call” value in [14] and in [15] was “inactive” each time.
As to `Cc1cncc(C)n1`, the “odorant receptor agonist call” value in [2] was “inactive”. For the same compound, the “odorant receptor agonist call” value in assay [4], in assay [5], in assay [6], in assay [7] and in [8] was “active” each time.
Consider `Cc1nccnc1C`, for which the “odorant receptor agonist call” value in assay [2] and in assay [7] was “inactive” each time. Further, the “odorant receptor agonist call” value in assay [4], in assay [5], in assay [6] and in [8] was “active” throughout.
`COc1nccnc1C(C)C`: the “odorant receptor agonist call” value in [16], in assay [2] and in [7] was “inactive” throughout. Besides, the “odorant receptor agonist call” value in assay [4], in assay [5], in assay [6] and in [8] was “active” throughout.
